Reference: ChEMBL document CHEMBL3351820, “Development of novel membrane active lipidated peptidomimetics active against drug resistant clinical isolates” (Bioorg Med Chem, 2014)
Converted amounts (≈) assume the structure as drawn. The source made the active and inactive calls. The calls are words filed in the database; no cut-off is given here. Where a SMILES comes first, the peptide text is derived from it. [ ]: non-standard residue; d: D form. The star is where a group is joined. Stearoyl = CCCCCCCCCCCCCCCCCC(=O)*; Lauroyl = CCCCCCCCCCCC(=O)*; Decanoyl = CCCCCCCCCC(=O)*; 3Abz = Nc1cccc(C(=O)O)c1; Orn = NCCC[CH](N)C(=O)O

Assays:
Candida albicans [1] = experiment: Antifungal activity against fluconazole-resistant Candida albicans PGI/ DML0109 clinical isolate after 48 to 72 hrs by M27-A method; type: functional
How it was run: (§1)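 Fungi at 2.5×10^3 cfu/mL in RPMI 1640 (L-glutamine, no glucose or NaHCO3, pH 7.0 with 0.165 M MOPS). Mixed 1:1 with serial 2-fold dilutions in water, incubated at 37 °C with shaking, 24 h for A. fumigatus and 48–72 h for C. albicans. Growth read by absorbance at 600 nm. MIC taken as the lowest concentration with no growth.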

Escherichia coli [2] = experiment: Antibacterial activity against Escherichia coli MTCC 0723 after 18 hrs by micro dilution broth assay; type: functional; conditions: MTCC 0723, 18 h
How it was run: (§2)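 Broth microdilution (modified CLSI): mid-log inoculum at 10^5 CFU/mL in Mueller-Hinton broth; serial 2-fold dilutions of sample in 0.001% acetic acid with 0.2% BSA added. Incubated overnight at 37 °C with agitation; A600 read at 18 h. Drug-free culture and uninoculated broth as controls; triplicate.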

[3] = Membrane permeabilization activity assessed as release of calcein from PC/PE/PI/ergosterol liposomes at 4 ug/ml after 5 mins by spectrofluorimetry; type: ADME
How it was run: (§3)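 Calcein-loaded LUVs, PE/PG (bacterial mimic) or PC/PE/PI/ergosterol (fungal mimic), exposed to 1-20 μg/mL for 5 min before fluorescence reading. Triton X-100 in Tris-HCl/NaCl/EDTA buffer sets 100% leakage; % leakage = 100(F−F0)/(Ft−F0). Run in triplicate, two independent experiments, mean ± SD.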

Aspergillus niger = experiment: Antifungal activity against Aspergillus niger ATCC 64028 after 24 hrs by M27-A method; type: functional; conditions: ATCC 64028, 24 h
How it was run: (§4)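 Fungi at 2.5×10^3 cfu/mL in RPMI 1640 (L-glutamine, no glucose or NaHCO3, buffered pH 7.0 with 0.165 M MOPS), mixed 1:1 with serial 2-fold aqueous dilutions. Incubated at 37 °C with shaking, 24 h for Aspergillus, 48-72 h for Candida and Cryptococcus; A600 read. MIC taken as lowest concentration with no growth.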

[4] = Membrane permeabilization activity assessed as release of calcein from PC/PE/PI/ergosterol liposomes at 20 ug/ml after 5 mins by spectrofluorimetry; type: ADME; how it was run: as §3
[5] = Membrane permeabilization activity assessed as release of calcein from PE/PG liposomes at 20 ug/ml after 5 mins by spectrofluorimetry; type: ADME; how it was run: as §3
Escherichia coli [6] = experiment: Antibacterial activity against imipenem-resistant Escherichia coli PGI/ DML02292 clinical isolate after 18 hrs by micro dilution broth assay; type: functional; conditions: PGI/ DML02292, 18 h
Pseudomonas aeruginosa = experiment: Antibacterial activity against Pseudomonas aeruginosa MTCC 2295 after 18 hrs by micro dilution broth assay; type: functional; conditions: MTCC 2295, 18 h; how it was run: as §2
Aspergillus fumigatus [7] = experiment: Membrane disruption effect in Aspergillus fumigatus ATCC 42203 assessed as surface blebs and aggregation at 4 times MIC by scanning electron microscopy; type: functional, organism-based
[8] = Therapeutic index, ratio of HC50 for human RBCs to MIC for Staphylococcus aureus MTCC 3160; conditions: red blood cells (RBCs), read-out: TI
Bacillus subtilis = experiment: Antibacterial activity against Bacillus subtilis MTCC 2763 after 18 hrs by micro dilution broth assay; type: functional; conditions: MTCC 2763, 18 h; how it was run: as §2
Aspergillus fumigatus [9] = experiment: Antifungal activity against Aspergillus fumigatus ATCC 42203 after 24 hrs by M27-A method; type: functional; conditions: ATCC 42203, 24 h; how it was run: as §4
Cryptococcus neoformans = experiment: Antifungal activity against Cryptococcus neoformans ATCC 2344 after 48 to 72 hrs by M27-A method; type: functional; how it was run: as §4
[10] = Therapeutic index, ratio of HC50 for human RBCs to MIC for Escherichia coli MTCC 0723; conditions: red blood cells (RBCs), read-out: TI
[11] = Hemolytic activity in human RBCs; type: ADME, cell-based, Erythrocyte; conditions: red blood cells (RBCs)
How it was run: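 Washed fresh human erythrocytes, 4% (v/v) in PBS (35 mM phosphate, 150 mM NaCl, pH 7.2), mixed 1:1 with 2-fold dilutions in PBS. Incubated 1 h at 37 °C without agitation, then centrifuged at 1000 g for 5 min. Supernatant hemoglobin read at 440 nm; % hemolysis = 100(A−A0)/(At−A0).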

Candida albicans [12] = experiment: Antifungal activity against Candida albicans ATCC 24433 after 48 to 72 hrs by M27-A method; type: functional; how it was run: as §4
Aspergillus fumigatus [13] = experiment: Antifungal activity against fluconazole-resistant Aspergillus fumigatus IGMC/LM1/0336 after 24 hrs by M27-A method; type: functional; conditions: IGMC/LM1/0336, 24 h; how it was run: as §1
Staphylococcus aureus [14] = experiment: Antibacterial activity against Staphylococcus aureus MTCC 3160 after 18 hrs by micro dilution broth assay; type: functional; conditions: MTCC 3160, 18 h; how it was run: as §2
[15] = Membrane permeabilization activity assessed as release of calcein from PE/PG liposomes at 4 ug/ml after 5 mins by spectrofluorimetry; type: ADME; how it was run: as §3
Staphylococcus aureus [16] = experiment: Antibacterial activity against methicillin-resistant Staphylococcus aureus PGI/ DML03149 clinical isolate after 18 hrs by micro dilution broth assay; type: functional; conditions: PGI/ DML03149, 18 h

Row | SMILES | MIC (Candida albicans [1]) [µg/mL] | MIC (Escherichia coli [2]) [µg/mL] | Activity [3] [%] | MIC (Aspergillus niger) [µg/mL] | Activity [4] [%] | Activity [5] [%] | MIC (Escherichia coli [6]) [µg/mL] | MIC (Pseudomonas aeruginosa) [µg/mL] | Activity (Aspergillus fumigatus [7]) | selectivity ratio [8] | MIC (Bacillus subtilis) [µg/mL] | MIC (Aspergillus fumigatus [9]) [µg/mL] | MIC (Cryptococcus neoformans) [µg/mL] | selectivity ratio [10] | HC50 [11] [µg/mL] | MIC (Candida albicans [12]) [µg/mL] | MIC (Aspergillus fumigatus [13]) [µg/mL] | MIC (Staphylococcus aureus [14]) [µg/mL] | Activity [15] [%] | MIC (Staphylococcus aureus [16]) [µg/mL]
1 | CCCCCCCCCCCCCCCCCC(=O)Nc1cccc(C(=O)NC(CCCN)C(=O)NC(CCCN)C(=O)NC(CCCN)C(=O)NC(CCCN)C(N)=O)c1 (configuration not stated) ({Stearoyl-3Abz}-[Orn][Orn][Orn][Orn]-NH2; configuration not given here) | 2 (≈ 2.33 µM) | 3.5 (≈ 4.07 µM) | 57 | 1.5 (≈ 1.75 µM) | 89 | 84 | 5 (≈ 5.82 µM) | 6.25 (≈ 7.27 µM) | Active | 20 | 12.5 (≈ 14.5 µM) | 1.5 (≈ 1.75 µM) | 5.5 (≈ 6.4 µM) | 57.1 | 200 | 1.5 (≈ 1.75 µM) | 2 (≈ 2.33 µM) | 10 (≈ 11.6 µM) | 44 | 10.5 (≈ 12.2 µM)
2 | CCCCCCCCCCCCCC(=O)Nc1cccc(C(=O)NC(CCCN)C(=O)NC(CCCN)C(=O)NC(CCCN)C(N)=O)c1 (configuration not stated) | 6.25 (≈ 9.07 µM) | 2.25 (≈ 3.27 µM) | – | 5 (≈ 7.26 µM) | – | – | 4 (≈ 5.81 µM) | 2.5 (≈ 3.63 µM) | – | 242 | 15.5 (≈ 22.5 µM) | 4.5 (≈ 6.53 µM) | 10 (≈ 14.5 µM) | 333 | 750 | 5.5 (≈ 7.98 µM) | 6.25 (≈ 9.07 µM) | 3.1 (≈ 4.5 µM) | – | 4.5 (≈ 6.53 µM)
3 | CCCCCCCCCC(=O)Nc1cccc(C(=O)NC(CCCN)C(=O)NC(CCCN)C(=O)NC(CCCN)C(=O)NC(CCCN)C(N)=O)c1 (configuration not stated) ({Decanoyl-3Abz}-[Orn][Orn][Orn][Orn]-NH2; configuration not given here) | 50 (≈ 66.9 µM) | 17.5 (≈ 23.4 µM) | 17 | 31.5 (≈ 42.2 µM) | 45 | 67 | 25 (≈ 33.5 µM) | 25 (≈ 33.5 µM) | – | 50 | 100 (≈ 134 µM) | 25 (≈ 33.5 µM) | 50 (≈ 66.9 µM) | 57.1 | 1000 | 50 (≈ 66.9 µM) | 25 (≈ 33.5 µM) | 20 (≈ 26.8 µM) | 11 | 35 (≈ 46.9 µM)
4 | CCCCCCCCCC(=O)Nc1cccc(C(=O)NC(CCCN)C(=O)NC(CCCN)C(=O)NC(CCCN)C(N)=O)c1 (configuration not stated) | 75 (≈ 119 µM) | 62.5 (≈ 98.8 µM) | – | 50 (≈ 79 µM) | – | – | 70 (≈ 111 µM) | 50 (≈ 79 µM) | – | – | 125 (≈ 198 µM) | 31.5 (≈ 49.8 µM) | 75 (≈ 119 µM) | – | > 1000 | 62.5 (≈ 98.8 µM) | 30 (≈ 47.4 µM) | 31.2 (≈ 49.3 µM) | – | 50 (≈ 79 µM)
5 | CCCCCCCCCCCCCCCCCC(=O)Nc1cccc(C(=O)NC(CCCN)C(=O)NC(CCCN)C(=O)NC(CCCN)C(N)=O)c1 (configuration not stated) | 2 (≈ 2.68 µM) | 6.25 (≈ 8.39 µM) | – | 3.5 (≈ 4.7 µM) | – | – | 7.5 (≈ 10.1 µM) | 10 (≈ 13.4 µM) | – | 20 | 25 (≈ 33.6 µM) | 2 (≈ 2.68 µM) | 6.5 (≈ 8.72 µM) | 40 | 250 | 2.25 (≈ 3.02 µM) | 2.5 (≈ 3.36 µM) | 12.5 (≈ 16.8 µM) | – | 10.5 (≈ 14.1 µM)
6 | CCCCCCCCCCCC(=O)Nc1cccc(C(=O)NC(CCCN)C(=O)NC(CCCN)C(=O)NC(CCCN)C(=O)NC(CCCN)C(N)=O)c1 (configuration not stated) ({Lauroyl-3Abz}-[Orn][Orn][Orn][Orn]-NH2; configuration not given here) | 7.5 (≈ 9.68 µM) | 1.5 (≈ 1.94 µM) | – | 6.25 (≈ 8.06 µM) | – | – | 5.5 (≈ 7.1 µM) | 1.5 (≈ 1.94 µM) | – | 300 | 15.5 (≈ 20 µM) | 5 (≈ 6.45 µM) | 10.5 (≈ 13.5 µM) | 500 | 750 | 5.5 (≈ 7.1 µM) | 5.5 (≈ 7.1 µM) | 2.5 (≈ 3.23 µM) | – | 3.25 (≈ 4.19 µM)
